In ChEMBL document CHEMBL2311458, “A facile synthesis, antibacterial activity of pulvinone and its derivatives” (2013):
Converted amounts (≈) assume the structure as drawn. The source made the active and inactive calls. The rule behind the calls is not given here.

Tests used:
Type in all cases: functional
Staphylococcus aureus [1] = test: Antibacterial activity against Staphylococcus aureus assessed as growth inhibition measured at 50 ug/ml after 24 hrs by broth microdilution method
Acinetobacter baumannii [2] = test: Antibacterial activity against Acinetobacter baumannii assessed as growth inhibition measured at 50 ug/ml after 24 hrs by broth microdilution method
[3] = test system: Stenotrophomonas maltophilia; test: Antibacterial activity against Stenotrophomonas maltophilia assessed as growth inhibition measured at 50 ug/ml after 24 hrs by broth microdilution method
Pseudomonas aeruginosa [4] = test: Antibacterial activity against Pseudomonas aeruginosa assessed as growth inhibition measured at 50 ug/ml after 24 hrs by broth microdilution method
Escherichia coli [5] = test: Antibacterial activity against Escherichia coli assessed as growth inhibition measured at 50 ug/ml after 24 hrs by broth microdilution method
Escherichia coli [6] = test: Antibacterial activity against Escherichia coli assessed as growth inhibition measured after 24 hrs by broth microdilution method
How it was run: (§1)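 Broth microdilution per NCCLS. Bacteria were grown in Luria broth to exponential phase. Compounds were dissolved in DMSO (stock 5120 μg/ml), diluted in test medium and tested at two-fold dilutions from 1 to 128 μg/ml. MIC50 is the lowest concentration reducing OD to half that of the untreated control.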

Acinetobacter baumannii [7] = test: Antibacterial activity against Acinetobacter baumannii assessed as growth inhibition measured after 24 hrs by broth microdilution method; how it was run: as §1
[8] = test system: Stenotrophomonas maltophilia; test: Antibacterial activity against Stenotrophomonas maltophilia assessed as growth inhibition measured after 24 hrs by broth microdilution method; how it was run: as §1
Pseudomonas aeruginosa [9] = test: Antibacterial activity against Pseudomonas aeruginosa assessed as growth inhibition measured after 24 hrs by broth microdilution method; how it was run: as §1
Staphylococcus aureus [10] = test: Antibacterial activity against Staphylococcus aureus assessed as growth inhibition measured after 24 hrs by broth microdilution method; how it was run: as §1

SMILES	inhibition (Staphylococcus aureus [1])	inhibition at 50 µg/mL (Acinetobacter baumannii [2])	inhibition at 50 µg/mL [3]	inhibition at 50 µg/mL (Pseudomonas aeruginosa [4])	inhibition at 50 µg/mL (Escherichia coli [5])	MIC50 (Escherichia coli [6])	inhibition at 50 µg/mL (Staphylococcus aureus [1])	MIC50 (Acinetobacter baumannii [7])	MIC50 [8]	MIC50 (Pseudomonas aeruginosa [9])	MIC50 (Staphylococcus aureus [10])
COC1=C(c2ccc(F)cc2)C(=O)OC1C(O)c1ccc(N2CCOCC2)c(F)c1 (centres undefined)	inactive	22.8%	31.9%	35.2%	42%	> 50 µg/mL					
O=C1O/C(=C\c2ccccc2)C(O)=C1c1ccccc1 [PULVINONE]						1.38 µg/mL (≈ 5.22 µM)	59.2%	> 50 µg/mL	12.8 µg/mL (≈ 48.4 µM)	> 50 µg/mL	
C[C@H]1COc2c(N3CCN(C)CC3)c(F)cc3c(=O)c(C(=O)O)cn1c23.C[C@H]1COc2c(N3CCN(C)CC3)c(F)cc3c(=O)c(C(=O)O)cn1c23.O [LEVOFLOXACIN]						< 0.25 µg/mL		< 0.25 µg/mL	< 0.25 µg/mL	< 0.25 µg/mL	< 0.25 µg/mL
COC1=C(c2ccccc2)C(=O)O/C1=C\c1ccc(N2CCOCC2)c(F)c1	inactive	10%		17.6%	45.4%	> 50 µg/mL					
COC1=C(c2ccccc2)C(=O)OC1C(O)c1ccc(N2CCOCC2)c(F)c1 (centres undefined)	inactive	29.2%	17.1%	34.8%	52.4%	36.5 µg/mL (≈ 91.3 µM)					
O=C1O/C(=C\c2ccc(N3CCOCC3)c(F)c2)C(O)=C1c1ccc(F)cc1	inactive	15.6%	27.8%	23.2%	56.8%	15.6 µg/mL (≈ 40.5 µM)					
COC1=C(c2ccc(Cl)cc2)C(=O)O/C1=C\c1ccc(N2CCOCC2)c(F)c1	inactive			45.3%	70.7%	7.4 µg/mL (≈ 17.8 µM)					
COC1=C(c2ccccc2)C(=O)OC1C(O)c1ccccc1 (centres undefined)	inactive	25.9%	18%	53.2%	61.7%	5.86 µg/mL (≈ 19.8 µM)					
COC1=C(c2cccc(F)c2)C(=O)OC1C(O)c1ccc(N2CCOCC2)c(F)c1 (centres undefined)	inactive	30.9%	41.5%	38.2%	72%	4.09 µg/mL (≈ 9.8 µM)					
COC1=C(c2ccc(C)cc2)C(=O)OC1C(O)c1ccc(N2CCOCC2)c(F)c1 (centres undefined)	inactive	4.9%	1.1%	31.8%	58.3%	3.67 µg/mL (≈ 8.88 µM)					
COC1=C(c2ccc(Cl)cc2)C(=O)OC1C(O)c1ccc(N2CCOCC2)c(F)c1 (centres undefined)	inactive	22.1%		31.7%	61.8%	30.3 µg/mL (≈ 69.7 µM)					
COC1=C(c2ccc(F)cc2)C(=O)O/C1=C\c1ccc(N2CCOCC2)c(F)c1	inactive	20.1%	59.4%	23.4%	37.6%	> 50 µg/mL			20.6 µg/mL (≈ 51.7 µM)		
COC1=C(c2ccc(Br)cc2)C(=O)OC1C(O)c1ccc(N2CCOCC2)c(F)c1 (centres undefined)	inactive	32.9%		35.6%	45.5%	1.01 µg/mL (≈ 2.11 µM)			11.8 µg/mL (≈ 24.8 µM)		
COC1=C(c2ccccc2)C(=O)O/C1=C\c1ccccc1	inactive	18.2%	19.7%	45.4%	60.2%	3.91 µg/mL (≈ 14 µM)					
